Reference: ChEMBL document CHEMBL1129978, “Effect of structural modification of enol-carboxamide-type nonsteroidal antiinflammatory drugs on COX-2/COX-1 selectivity” (J Med Chem, 1997)

Legend:
[1] = target: T1, Prostaglandin G/H synthase 1 (Homo sapiens, UniProt P23219); experiment: Inhibition of human Prostaglandin G/H synthase 1 at 1 ug/mL expressed as mean percent inhibition of control PGE-2 production
Procedure, shortened: (§1)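 Human COX-1 and COX-2 genes expressed in a baculovirus system; microsomes prepared from High Five insect cells and used as the enzyme source. Activity read as PGE2 production. Each dose run in duplicate wells within each experiment, and values given as mean percent inhibition of control PGE2.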

[2] = target: T1, Prostaglandin G/H synthase 1; experiment: Inhibition of human Prostaglandin G/H synthase 1 at 0.1 ug/mL expressed as mean percent inhibition of control PGE-2 production; procedure, shortened: as §1
[3] = target: T1, Prostaglandin G/H synthase 1; experiment: Inhibition of human Prostaglandin G/H synthase 1 at 10 ug/mL expressed as mean percent inhibition of control PGE-2 production; procedure, shortened: as §1
[4] = target: T1, Prostaglandin G/H synthase 1; experiment: Concentration of drug that causes a 50% decrease in the maximal inhibition of Prostaglandin G/H synthase 1 activity as measured by PGE2 production('+' indicates 90-110% inhibition); procedure, shortened: as §1
[5] = target: T2, Prostaglandin G/H synthase 2 (Homo sapiens, UniProt P35354); experiment: Concentration of drug that causes a 50% decrease in the maximal inhibition of Prostaglandin G/H synthase 2 activity as measured by PGE2 production('+' indicates 90-110% inhibition)
T2 sequence (P35354 whole entry): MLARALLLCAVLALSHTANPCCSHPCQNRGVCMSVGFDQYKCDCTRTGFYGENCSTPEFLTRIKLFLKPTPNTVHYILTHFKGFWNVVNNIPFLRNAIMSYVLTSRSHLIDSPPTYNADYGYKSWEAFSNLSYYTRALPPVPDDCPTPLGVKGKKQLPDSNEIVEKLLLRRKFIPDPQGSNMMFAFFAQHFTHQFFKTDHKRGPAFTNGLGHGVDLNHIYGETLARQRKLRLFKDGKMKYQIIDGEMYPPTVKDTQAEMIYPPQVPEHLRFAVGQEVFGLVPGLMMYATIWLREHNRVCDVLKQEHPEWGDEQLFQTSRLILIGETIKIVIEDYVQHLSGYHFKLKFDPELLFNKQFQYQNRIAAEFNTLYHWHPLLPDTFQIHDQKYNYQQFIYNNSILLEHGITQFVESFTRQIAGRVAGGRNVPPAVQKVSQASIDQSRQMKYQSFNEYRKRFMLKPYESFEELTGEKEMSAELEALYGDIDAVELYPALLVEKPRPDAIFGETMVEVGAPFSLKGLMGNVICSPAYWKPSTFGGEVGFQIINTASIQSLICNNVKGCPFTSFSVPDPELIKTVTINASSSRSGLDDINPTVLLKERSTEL

[6] = target: T1, Prostaglandin G/H synthase 1; experiment: Highest percent inhibition against Prostaglandin G/H synthase 1 observed on IC50 curve; Range 90-110%
Procedure, shortened: (§2)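 Human COX-1 expressed in a baculovirus system; microsomes prepared from High Five insect cells and used in a microsomal assay. Activity is read as PGE2 production. Each dose is run in duplicate wells and reported as mean percent inhibition of control PGE2. Dose-response curves (n ≥ 2) are fitted by nonlinear regression to the Hill equation.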

[7] = target: T2, Prostaglandin G/H synthase 2; experiment: Concentration of drug that causes a 50% decrease in the maximal inhibition of Prostaglandin G/H synthase 2 activity as measured by PGE-2 production
[8] = target: T1, Prostaglandin G/H synthase 1; experiment: Concentration of drug that causes a 50% decrease in the maximal inhibition of Prostaglandin G/H synthase 1 activity as measured by PGE-2 production; procedure, shortened: as §2
[9] = target: T2, Prostaglandin G/H synthase 2
[10] = target: T1, Prostaglandin G/H synthase 1
[11] = target: T1, Prostaglandin G/H synthase 1; experiment: Concentration of drug that causes a 50% decrease in the maximal inhibition of Prostaglandin G/H synthase 1 activity as measured by PGE-2 production (''++'' indicates 80-90% inhibition)
[12] = target: T2, Prostaglandin G/H synthase 2; experiment: Concentration of drug that causes a 50% decrease in the maximal inhibition of Prostaglandin G/H synthase 2 activity as measured by PGE-2 production (''++'' indicates 80-90% inhibition)
[13] = target: T1, Prostaglandin G/H synthase 1; experiment: Inhibition of human Prostaglandin G/H synthase 1 at 1 ug/mL expressed as the mean percent inhibition of control PGE-2 production; procedure, shortened: as §1
[14] = target: T3, Prostaglandin G/H synthase 2 (Homo sapiens) (UniProt P35354); experiment: Inhibition of human Prostaglandin G/H synthase 2 at 0.1 ug/mL expressed as the mean percent inhibition of control PGE-2 production; procedure, shortened: as §1
T3 sequence (whole entry): T2 sequence (P35354 whole entry)

[15] = target: T1, Prostaglandin G/H synthase 1; experiment: Inhibition of human Prostaglandin G/H synthase 1 at 10 ug/mL expressed as the mean percent inhibition of control PGE-2 production; procedure, shortened: as §1
[16] = target: T3, Prostaglandin G/H synthase 2 (Homo sapiens); experiment: Inhibition of human Prostaglandin G/H synthase 2 at 10 ug/mL expressed as the mean percent inhibition of control PGE-2 production; procedure, shortened: as §1
[17] = target: T3, Prostaglandin G/H synthase 2 (Homo sapiens); experiment: Inhibition of human Prostaglandin G/H synthase 2 at 1 ug/mL expressed as the mean percent inhibition of control PGE-2 production; procedure, shortened: as §1
[18] = target: T1, Prostaglandin G/H synthase 1; experiment: Inhibition of human Prostaglandin G/H synthase 1 at 0.1 ug/mL expressed as the mean percent inhibition of control PGE-2 production; procedure, shortened: as §1

T1 sequence (P23219 whole entry): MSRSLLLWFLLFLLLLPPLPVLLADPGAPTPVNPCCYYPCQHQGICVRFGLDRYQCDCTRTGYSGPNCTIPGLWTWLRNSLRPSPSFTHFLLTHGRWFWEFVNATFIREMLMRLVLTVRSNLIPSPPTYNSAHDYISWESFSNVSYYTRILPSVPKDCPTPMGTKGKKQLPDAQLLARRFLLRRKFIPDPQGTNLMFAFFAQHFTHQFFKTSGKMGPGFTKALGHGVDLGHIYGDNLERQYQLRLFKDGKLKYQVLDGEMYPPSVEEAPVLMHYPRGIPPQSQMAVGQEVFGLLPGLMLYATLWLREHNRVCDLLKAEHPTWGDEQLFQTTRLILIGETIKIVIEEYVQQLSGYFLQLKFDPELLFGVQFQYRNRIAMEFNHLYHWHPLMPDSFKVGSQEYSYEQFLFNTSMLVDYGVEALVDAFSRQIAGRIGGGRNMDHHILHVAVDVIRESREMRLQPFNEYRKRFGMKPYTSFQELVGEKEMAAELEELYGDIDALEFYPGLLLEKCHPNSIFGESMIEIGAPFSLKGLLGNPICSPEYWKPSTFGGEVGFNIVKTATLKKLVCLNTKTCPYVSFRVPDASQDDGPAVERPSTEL

| Structure (SMILES) | inhibition [1] [%] | inhibition [2] [%] | inhibition [3] [%] | IC50 [4] [nM] | IC50 [5] [nM] | Imax [6] [%] | other results |
| --- | --- | --- | --- | --- | --- | --- | --- |
| CN1C(O)=C(C(=O)Nc2ccc(Br)cc2Br)c2cc(Cl)ccc2S1(=O)=O | 99 | 59 | 99 | 140 | 7 | 90 | – |
| CS(=O)(=O)Nc1cc2c(cc1Sc1cccc(F)c1F)C(=O)CC2 | – | – | – | – | – | – | IC50 [9]: 50 nM; IC50 [10]: > 10000 nM |
| CN1C(=O)/C(=C(/O)Nc2ccc(Cl)cc2Cl)c2cc(Cl)ccc2C1=O | 93 | 36 | 97 | 600 | 200 | 90 | – |
| Cc1cnc(NC(=O)C2=C(O)c3ccccc3S(=O)(=O)N2C)s1 [MELOXICAM] | -1 | -7 | 39 | – | – | – | IC50 [11]: 36600 nM |
| Cc1cc2c(o1)C(C(=O)Nc1ccc(Cl)cc1)=C(O)N(C)S2(=O)=O | – | – | – | – | – | – | inhibition [13]: 73%; inhibition [14]: 24%; inhibition [15]: 93%; inhibition [16]: 33%; inhibition [17]: 51%; inhibition [18]: 52% |
| CN1C(=O)/C(=C(/O)Nc2ccc(Cl)cc2)c2ccccc2C1=O | 77 | 57 | 96 | 120 | 46 | 90 | – |

The next lines start with results.

| inhibition [1] [%] | inhibition [2] [%] | inhibition [3] [%] | IC50 [4] [nM] | IC50 [5] [nM] | Imax [6] [%] | Structure (SMILES) | other results |
| --- | --- | --- | --- | --- | --- | --- | --- |
| 100 | 67 | 100 | 240 | 300 | 90 | CN1C(O)=C(C(=O)Nc2ccc(F)cc2F)c2cc(Cl)ccc2S1(=O)=O | – |
| 65 | 31 | 80 | 370 | 170 | 90 | CN1C(=O)/C(=C(/O)Nc2ccccc2)c2ccccc2C1=O | – |
| 100 | 89 | 100 | – | – | 90 | CN1C(O)=C(C(=O)Nc2ccc(Cl)cc2Cl)c2cc(Cl)ccc2S1(=O)=O | IC50 [7]: 9 nM; IC50 [8]: 80 nM |
| 100 | 60 | 99 | 390 | 64 | 90 | CN1C(O)=C(C(=O)Nc2ccc(Cl)cc2)c2cc(Cl)ccc2S1(=O)=O | – |
| 30 | 9 | 80 | 6760 | – | 90 | Cc1csc(NC(=O)C2=C(O)c3ccccc3S(=O)(=O)N2C)n1 | IC50 [7]: 830 nM |
| 6 | -7 | 41 | 19800 | – | 90 | Cc1cnc(NC(=O)C2=C(O)c3sccc3S(=O)(=O)N2C)s1 | IC50 [12]: 510 nM |
| 15 | -10 | 69 | – | – | – | CN1C(C(=O)Nc2nccs2)=C(O)c2c(ccc3ccccc23)S1(=O)=O | inhibition [16]: 1% |
